Inhibition data for 12 molecules are collected here from PubChem BioAssay.

The structures appear in SMILES notation. The list shows a part of the results. The source made the active and inactive calls. Unless noted, the rule behind the calls is not given here.

A short description of assay [1]: inhibition of Brca1/Bard1 split-luciferase complementation, confirmation, counter-screen for Mdm2/MdmX interaction inhibitor project, luminescence, single concentration (AID 504668). The note with it: Brca1/Bard1 bimolecular luciferase complementation counterscreen, at 8 µM, stronger effect = higher value. For orientation: A counterscreen serves to expose hits that act by an unwanted route or on another target.

Assay [2] concerns the target PEG-3 (UniProt Q6IN02). In words: Peg3 promoter luciferase inhibitors, potency, dose response, cell-based, HeLa, CREF/GAPDH counter-screen panel (AID 624167). Conditions: CREF/GAPDH counter-screens; HeLa PEG-Prom luciferase reporter, overnight, run 1, dose range 1, at 100 µM (top of the series) unless noted.
Assay [3] concerns the target PEG-3 (UniProt Q6IN02). The assay is described as above. The note with it: CREF/GAPDH counter-screens; HeLa PEG-Prom luciferase reporter, overnight, run 2, dose range 1, at 100 µM (top of the series) unless noted.
The nature of assay [4]: inhibitors of PAF-induced NF-kB signaling, retest, confirmation, cell-based, GFP fluorescence, single concentration (AID 602472; in the data active = inhibition above about 40%;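 note: stimulus PAF is a Pseudomonas aeruginosa filtrate and not platelet activating factor; plate controls were DMSO wells with stimulus for no effect and unstimulated DMSO wells for full effect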). Conditions: KKLEB CF airway cells, overnight, at 5 µM, stronger effect = higher value. Put shortly: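 Material – KKLEB NFkB-GFP reporter cells · Buffer or medium – medium with 2% FBS for cells, serum-free medium for stimulus · Incubation – 2 h pretreatment, overnight stimulation · Signal – reporter fluorescence (GFP) · Also added – Pseudomonas aeruginosa filtrate (PAF) as NFkB-activating stimulus · Doses – 5 µM single dose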

Assay [5] can be described thus: inhibitors of PAF-induced NFkB signaling in CF airway cells, dose response, cell-based, uHTS hits, panel, cytotoxicity readout (AID 624344). Conditions: CF bronchial epithelial cells, PAF-induced NFkB reporter inhibition, with PAF, run 1; at 79 µM (top of the series) unless noted.
Experiment in assay [6]: as above
Conditions: CF bronchial epithelial cells, PAF-induced NFkB reporter inhibition, with PAF, run 2; at 79 µM (top of the series) unless noted.

A short description of assay [7]: Peg3 promoter reporter inhibitors, retest, confirmation, cell-based, HeLa, luciferase reporter, single concentration (AID 602417;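 active = at 20 µM dose, 40% or more inhibition averaged across four replicates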). The note with it: HeLa PEG-Prom luciferase reporter, luminescence, overnight; at 20 µM; stronger effect = higher value.
Assay [8] relates to Rat fibroblasts (CREF). Kind of assay: Peg3 promoter luciferase inhibitors, potency, dose response, cell-based, HeLa, CREF/GAPDH counter-screen panel (AID 624167). The note with it: CREF/GAPDH counter-screens; run 1, dose range 1, at 100 µM (top of the series).
Assay [9] relates to Rat fibroblasts (CREF). The assay is described as above. The note with it: CREF/GAPDH counter-screens; run 2, dose range 1, at 100 µM (top of the series).

Chain of PEG-3 (Q6IN02 whole entry, looked up): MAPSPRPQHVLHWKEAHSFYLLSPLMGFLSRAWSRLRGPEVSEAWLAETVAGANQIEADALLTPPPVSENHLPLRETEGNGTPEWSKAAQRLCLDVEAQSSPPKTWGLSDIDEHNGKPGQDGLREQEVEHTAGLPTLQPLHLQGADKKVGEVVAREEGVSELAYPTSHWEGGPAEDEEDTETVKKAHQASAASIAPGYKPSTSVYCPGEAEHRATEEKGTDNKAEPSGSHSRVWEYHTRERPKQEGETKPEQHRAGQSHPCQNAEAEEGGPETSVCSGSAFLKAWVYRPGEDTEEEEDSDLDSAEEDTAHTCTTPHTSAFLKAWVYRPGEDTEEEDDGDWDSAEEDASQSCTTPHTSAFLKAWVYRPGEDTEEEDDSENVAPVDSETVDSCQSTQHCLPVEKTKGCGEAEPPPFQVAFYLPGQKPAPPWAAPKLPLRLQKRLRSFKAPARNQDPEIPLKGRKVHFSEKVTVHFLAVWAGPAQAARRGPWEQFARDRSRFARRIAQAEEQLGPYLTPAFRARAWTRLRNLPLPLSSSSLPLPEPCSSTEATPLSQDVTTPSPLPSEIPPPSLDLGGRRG

What is called inhibition is the relative decrease from the control value, in per cent. As for `O=C1/C(=C\c2cccc(O)c2O)SC(=S)N1Cc1ccccc1`, the inhibition in [1] was 34.2% (active); with PEG-3 [2] it was 99.6%; with PEG-3 [3] it was 101%.
With `COc1cc(/C=C/c2ccc3cccc(O)c3n2)c(Br)cc1O`, the inhibition is 29.2% (active) in assay [1], 99.5% in the assay with PEG-3 [2] and 96.1% with PEG-3 [3].
`Brc1ccc2ncnc(NCc3cccnc3)c2c1`: the inhibition in assay [1] is 26.8% (active); in assay [4] it was 69.2% (active); in assay [5] it was 105%; in assay [6] it was 94.9%.
Regarding `CNC[C@H](CC1CCCCC1)NC[C@H](NCCC1CCCC1)[C@H](C)O`, the inhibition in assay [1] was 30.2% (active); in assay [7] it was 97.4% (active); in the assay with PEG-3 [2] it was 102%; in the assay with PEG-3 [3] it was 99.9%.
On to `C=CCc1cccc(/C=N/NC(=O)C(C)Nc2cccc(C)c2)c1O` (configuration not stated), for which the inhibition was 34.9% (active) in assay [1]; 60.8% with PEG-3 [2]; 62% in the assay with PEG-3 [3]; 39.7% with Rat fibroblasts (CREF) [8]; 47.8% in the assay with Rat fibroblasts (CREF) [9].
For `Cc1ccc2occ(/C=N/NC(=O)c3ccccc3C)c(=O)c2c1`, the inhibition in assay [1] is 34.4% (active); in assay [4], 94.8% (active); in assay [5], 102%; in assay [6], 110%.
Take `Cc1nnc(NC(=O)Nc2ccc(Cl)c(Cl)c2)s1`: the inhibition in [1] is 33.4% (active); in assay [4], 68% (active); in assay [5], 91.7%; in assay [6], 87.1%.
Turning to `CC(=O)Nc1nc(C)c(-c2csc(Nc3ccc(S(N)(=O)=O)cc3)n2)s1`, the inhibition in [1] is 31.7% (active).
Regarding `CCCC(=O)NC(c1ccc(N(C)C)cc1)c1ccc2cccnc2c1O` (configuration not stated), the inhibition in assay [1] is 29.9% (active); in the assay with PEG-3 [2] it was 24.4%; with PEG-3 [3], 78.2% [run 2, dose range 1, at 50 µM]; in the assay on Rat fibroblasts (CREF) [8], 42.3%; with Rat fibroblasts (CREF) [9], 43.5%.
Consider `CCN1CCN(C(c2ccc(C(F)(F)F)cc2)c2ccc3cccnc3c2O)CC1` (configuration not stated), for which the inhibition in assay [1] was 31.2% (active); with PEG-3 [2], 101%; in the assay with PEG-3 [3], 99.4%.
The matching figures for `CC(C)c1ccc(-c2nc3ccccc3s2)cc1`: 35.8% (active), 99.1% and 99.1%.
Consider `O=C(/C=C/c1ccccc1)NC(NC(=S)Nc1cccc(Cl)c1)C(Cl)(Cl)Cl` (configuration not stated), for which the inhibition in [1] was 25.6% (active); with PEG-3 [2], 98.2%; with PEG-3 [3], 99.4%.
